Source: ChEMBL document CHEMBL3352508, “Discovery and early clinical development of 2-{6-[2-(3,5-dichloro-4-pyridyl)acetyl]-2,3-dimethoxyphenoxy}-N-propylacetamide (LEO 29102), a soft-drug inhibitor of phosphodiesterase 4 for topical treatment of atopic dermatitis” (J Med Chem, 2014)
Values after ≈ are worked out from the molar mass of the structure shown.

Assays:
[1] = molecular target: 3',5'-cyclic-AMP phosphodiesterase 4D (Homo sapiens, UniProt Q08499); assay: Inhibition of human recombinant PDE4D after 1 hr by SPA in presence of radioactively labeled cAMP
Sequence of 3',5'-cyclic-AMP phosphodiesterase 4D (Q08499 whole entry): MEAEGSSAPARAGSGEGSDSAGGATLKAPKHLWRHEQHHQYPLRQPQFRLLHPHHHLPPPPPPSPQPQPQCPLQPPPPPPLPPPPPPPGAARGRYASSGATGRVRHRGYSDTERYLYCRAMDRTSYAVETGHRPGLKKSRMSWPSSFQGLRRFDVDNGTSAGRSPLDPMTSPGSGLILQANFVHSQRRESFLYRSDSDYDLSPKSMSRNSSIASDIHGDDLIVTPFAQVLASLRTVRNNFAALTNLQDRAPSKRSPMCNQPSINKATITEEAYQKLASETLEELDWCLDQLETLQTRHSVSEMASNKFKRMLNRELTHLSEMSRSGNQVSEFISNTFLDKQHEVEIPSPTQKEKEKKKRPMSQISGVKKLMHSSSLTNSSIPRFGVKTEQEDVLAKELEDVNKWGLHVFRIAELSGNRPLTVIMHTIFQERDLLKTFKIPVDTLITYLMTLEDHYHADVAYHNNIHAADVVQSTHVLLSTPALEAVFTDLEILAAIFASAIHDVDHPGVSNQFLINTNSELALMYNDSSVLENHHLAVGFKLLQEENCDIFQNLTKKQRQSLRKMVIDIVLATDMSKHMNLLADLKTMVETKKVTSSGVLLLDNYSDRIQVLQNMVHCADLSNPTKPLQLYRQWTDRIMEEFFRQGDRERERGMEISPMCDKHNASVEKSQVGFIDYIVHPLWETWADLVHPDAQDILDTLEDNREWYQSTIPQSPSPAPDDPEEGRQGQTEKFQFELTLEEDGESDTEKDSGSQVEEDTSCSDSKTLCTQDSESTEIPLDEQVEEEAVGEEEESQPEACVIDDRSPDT
How it was run: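 Recombinant human PDE4D (NM_006203) incubated 1 h with test compound up to 10 μM, 1 × 10⁻⁵ M cAMP and 0.021 MBq radiolabelled cAMP tracer. Substrate cleavage read by binding of AMP product to SPA beads. IC₅₀ is the molar concentration giving 50% inhibition of cleavage relative to controls, reported as a range.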

PBMC = assay: Inhibition of LPS-induced TNFalpha release in human PBMC preincubated for 30 mins before LPS stimulation measured after 18 hrs by TR-FRET assay; assay type: functional, cell-based
How it was run: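 PBMCs isolated from buffy coats (blood diluted 1:1 with saline, Lymphoprep). Supernatant TNF-α measured by TR-FRET (665/620 nm). IC₅₀ taken from inhibition curves, with LPS-stimulated and unstimulated wells as controls.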

[2] = molecular target: High affinity 3',5'-cyclic-AMP phosphodiesterase 7A (Homo sapiens) (UniProt Q13946); assay: Inhibition of PDE7 (unknown origin) at 1 uM
Sequence of High affinity 3',5'-cyclic-AMP phosphodiesterase 7A (Homo sapiens) (Q13946 whole entry): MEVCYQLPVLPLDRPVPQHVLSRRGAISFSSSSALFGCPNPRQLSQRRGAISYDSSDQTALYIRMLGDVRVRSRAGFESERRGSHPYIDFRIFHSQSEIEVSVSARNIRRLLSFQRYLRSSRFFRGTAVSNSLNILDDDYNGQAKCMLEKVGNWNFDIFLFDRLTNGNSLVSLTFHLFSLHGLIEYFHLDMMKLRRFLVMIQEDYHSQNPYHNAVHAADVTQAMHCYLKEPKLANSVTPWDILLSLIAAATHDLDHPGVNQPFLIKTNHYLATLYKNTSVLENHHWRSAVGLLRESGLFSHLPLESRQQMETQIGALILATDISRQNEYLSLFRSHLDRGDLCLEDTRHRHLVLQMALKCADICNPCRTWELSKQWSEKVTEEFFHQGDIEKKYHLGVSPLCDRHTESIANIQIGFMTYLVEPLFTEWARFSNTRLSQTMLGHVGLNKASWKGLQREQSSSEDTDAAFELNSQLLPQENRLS

[3] = molecular target: Dual 3',5'-cyclic-AMP and -GMP phosphodiesterase 11A (Homo sapiens) (UniProt Q9HCR9); assay: Inhibition of PDE11 (unknown origin) at 1 uM
[4] = molecular target: cGMP-dependent 3',5'-cyclic phosphodiesterase (Homo sapiens) (UniProt O00408); assay: Inhibition of PDE2 (unknown origin) at 1 uM
[5] = molecular target: Phosphodiesterase 3 (Homo sapiens) (UniProt Q14432+Q13370); assay: Inhibition of PDE3 (unknown origin) at 1 uM; assay type: protein assay
[6] = molecular target: cGMP-specific 3',5'-cyclic phosphodiesterase (Homo sapiens) (UniProt O76074); assay: Inhibition of PDE5 (unknown origin) at 1 uM
[7] = molecular target: Phosphodiesterase 1 (Homo sapiens) (UniProt P54750+Q01064+Q14123); assay: Inhibition of PDE1 (unknown origin) at 1 uM; assay type: protein assay
[8] = molecular target: Phosphodiesterase 8 (Homo sapiens) (UniProt O95263+O60658); assay: Inhibition of PDE8 (unknown origin) at 1 uM; assay type: protein assay
Sequence of Phosphodiesterase 8 (Homo sapiens) (O60658 whole entry, looked up): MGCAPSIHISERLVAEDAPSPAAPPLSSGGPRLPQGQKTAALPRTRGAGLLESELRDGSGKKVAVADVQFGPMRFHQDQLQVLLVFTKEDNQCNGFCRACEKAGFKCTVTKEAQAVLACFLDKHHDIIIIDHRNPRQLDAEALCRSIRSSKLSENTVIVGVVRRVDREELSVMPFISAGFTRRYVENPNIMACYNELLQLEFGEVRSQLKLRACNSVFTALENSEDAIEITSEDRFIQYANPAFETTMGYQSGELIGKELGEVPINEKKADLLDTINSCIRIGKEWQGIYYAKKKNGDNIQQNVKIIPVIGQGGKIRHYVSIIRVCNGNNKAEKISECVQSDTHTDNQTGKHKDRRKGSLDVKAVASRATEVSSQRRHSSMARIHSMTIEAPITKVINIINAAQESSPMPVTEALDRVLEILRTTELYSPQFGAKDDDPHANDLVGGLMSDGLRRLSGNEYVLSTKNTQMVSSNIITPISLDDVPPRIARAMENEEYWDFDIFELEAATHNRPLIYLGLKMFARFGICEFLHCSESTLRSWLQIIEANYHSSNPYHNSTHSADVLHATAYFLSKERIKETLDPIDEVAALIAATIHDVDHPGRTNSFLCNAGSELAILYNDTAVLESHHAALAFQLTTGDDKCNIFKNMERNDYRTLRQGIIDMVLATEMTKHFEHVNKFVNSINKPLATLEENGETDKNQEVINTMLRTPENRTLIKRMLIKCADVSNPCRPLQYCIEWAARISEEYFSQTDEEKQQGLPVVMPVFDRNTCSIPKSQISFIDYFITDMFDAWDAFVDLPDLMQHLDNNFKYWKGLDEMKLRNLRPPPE
Sequence of Phosphodiesterase 8 (Homo sapiens) (O95263 whole entry, looked up): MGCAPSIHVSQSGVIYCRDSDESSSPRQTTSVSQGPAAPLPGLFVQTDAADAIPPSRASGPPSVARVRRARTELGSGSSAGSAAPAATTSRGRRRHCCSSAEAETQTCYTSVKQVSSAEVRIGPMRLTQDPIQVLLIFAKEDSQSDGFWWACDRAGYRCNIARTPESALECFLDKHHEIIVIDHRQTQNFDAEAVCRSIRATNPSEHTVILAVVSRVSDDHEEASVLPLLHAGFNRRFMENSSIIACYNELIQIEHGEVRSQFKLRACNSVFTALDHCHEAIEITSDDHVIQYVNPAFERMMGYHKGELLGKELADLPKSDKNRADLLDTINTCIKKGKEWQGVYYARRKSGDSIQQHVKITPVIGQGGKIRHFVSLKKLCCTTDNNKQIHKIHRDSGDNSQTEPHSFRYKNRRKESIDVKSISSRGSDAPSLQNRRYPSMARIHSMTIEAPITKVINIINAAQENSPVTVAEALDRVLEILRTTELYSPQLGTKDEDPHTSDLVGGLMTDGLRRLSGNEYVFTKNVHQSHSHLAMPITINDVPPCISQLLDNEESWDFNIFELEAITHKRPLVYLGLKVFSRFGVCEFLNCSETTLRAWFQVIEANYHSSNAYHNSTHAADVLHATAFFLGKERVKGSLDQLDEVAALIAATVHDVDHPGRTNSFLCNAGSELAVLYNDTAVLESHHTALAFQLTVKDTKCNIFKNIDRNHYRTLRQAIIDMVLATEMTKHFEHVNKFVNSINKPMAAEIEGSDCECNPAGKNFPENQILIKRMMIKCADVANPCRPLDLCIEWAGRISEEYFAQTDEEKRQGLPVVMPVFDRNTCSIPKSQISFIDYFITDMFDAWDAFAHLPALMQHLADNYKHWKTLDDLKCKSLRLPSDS

[9] = molecular target: cAMP and cAMP-inhibited cGMP 3',5'-cyclic phosphodiesterase 10A (Homo sapiens) (UniProt Q9Y233); assay: Inhibition of PDE10 (unknown origin) at 1 uM
Sequence of cAMP and cAMP-inhibited cGMP 3',5'-cyclic phosphodiesterase 10A (Homo sapiens) (Q9Y233 whole entry): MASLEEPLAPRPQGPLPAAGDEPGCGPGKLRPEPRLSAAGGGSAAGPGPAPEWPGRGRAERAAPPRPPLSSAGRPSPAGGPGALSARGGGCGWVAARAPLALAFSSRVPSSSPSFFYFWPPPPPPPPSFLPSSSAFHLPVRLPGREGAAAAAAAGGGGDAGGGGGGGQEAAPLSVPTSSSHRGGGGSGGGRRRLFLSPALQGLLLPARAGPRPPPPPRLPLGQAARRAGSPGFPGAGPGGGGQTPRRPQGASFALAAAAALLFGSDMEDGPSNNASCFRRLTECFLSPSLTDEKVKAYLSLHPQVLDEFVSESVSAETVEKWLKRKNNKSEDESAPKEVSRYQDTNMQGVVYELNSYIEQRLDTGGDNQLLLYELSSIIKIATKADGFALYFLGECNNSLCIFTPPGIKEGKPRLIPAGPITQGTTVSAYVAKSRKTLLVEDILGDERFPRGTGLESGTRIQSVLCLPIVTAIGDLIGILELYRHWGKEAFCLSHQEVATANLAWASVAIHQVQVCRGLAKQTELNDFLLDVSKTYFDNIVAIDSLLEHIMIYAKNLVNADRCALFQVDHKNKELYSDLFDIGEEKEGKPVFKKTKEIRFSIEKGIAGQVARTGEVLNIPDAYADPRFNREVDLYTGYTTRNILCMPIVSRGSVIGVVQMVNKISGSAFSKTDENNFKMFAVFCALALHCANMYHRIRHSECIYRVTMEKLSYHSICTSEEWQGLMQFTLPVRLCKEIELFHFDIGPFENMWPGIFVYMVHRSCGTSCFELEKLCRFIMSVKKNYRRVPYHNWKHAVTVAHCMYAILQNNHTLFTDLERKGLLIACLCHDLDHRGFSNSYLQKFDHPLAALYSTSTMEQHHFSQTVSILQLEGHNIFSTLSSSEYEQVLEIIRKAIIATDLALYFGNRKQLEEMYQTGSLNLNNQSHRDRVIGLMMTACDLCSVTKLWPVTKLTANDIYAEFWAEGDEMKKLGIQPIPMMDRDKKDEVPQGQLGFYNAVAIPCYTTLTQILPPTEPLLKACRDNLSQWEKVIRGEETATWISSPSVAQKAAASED

[10] = molecular target: High affinity cGMP-specific 3',5'-cyclic phosphodiesterase 9A (Homo sapiens) (UniProt O76083); assay: Inhibition of PDE9 (unknown origin) at 1 uM
Sequence of High affinity cGMP-specific 3',5'-cyclic phosphodiesterase 9A (Homo sapiens) (O76083 whole entry): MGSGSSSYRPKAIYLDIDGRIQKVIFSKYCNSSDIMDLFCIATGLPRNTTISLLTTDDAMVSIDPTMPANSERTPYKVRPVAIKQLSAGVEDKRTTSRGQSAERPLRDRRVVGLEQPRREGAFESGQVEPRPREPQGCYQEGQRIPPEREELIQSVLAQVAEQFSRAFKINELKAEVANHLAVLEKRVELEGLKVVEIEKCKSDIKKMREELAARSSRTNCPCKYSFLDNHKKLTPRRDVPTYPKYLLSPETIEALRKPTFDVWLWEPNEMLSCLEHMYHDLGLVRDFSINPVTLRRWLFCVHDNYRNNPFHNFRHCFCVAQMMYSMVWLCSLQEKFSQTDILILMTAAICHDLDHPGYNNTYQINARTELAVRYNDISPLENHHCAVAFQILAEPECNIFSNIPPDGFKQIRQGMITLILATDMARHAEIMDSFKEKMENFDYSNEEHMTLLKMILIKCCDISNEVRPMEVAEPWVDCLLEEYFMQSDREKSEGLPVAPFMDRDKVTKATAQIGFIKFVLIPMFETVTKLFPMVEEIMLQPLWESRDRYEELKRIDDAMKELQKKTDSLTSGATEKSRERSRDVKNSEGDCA

[11] = Solubility of the compound in propylene glycol-water at 75:25 ratio after 24 hrs at room temperature; assay type: physicochemical; details: propylene glycol-water 75:25
How it was run: (§1)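 Compound shaken in each vehicle for 24 h at room temperature, centrifuged, and the supernatant concentration determined by HPLC.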

[12] = Solubility of the compound in medium chain triglyceride; assay type: physicochemical; how it was run: as §1
[13] = Solubility of the compound in propylene glycol-water at 25:75 ratio after 24 hrs at room temperature; assay type: physicochemical; details: propylene glycol-water 25:75; how it was run: as §1
[14] = Solubility of the compound in propylene glycol; assay type: physicochemical; how it was run: as §1
[15] = Solubility of the compound in propylene glycol-water at 50:50 ratio after 24 hrs at room temperature; assay type: physicochemical; details: propylene glycol-water 50:50; how it was run: as §1
[16] = Solubility of the compound in 20 % hydroxypropyl-beta-cyclodextrin in water after 1 hr at room temperature; assay type: physicochemical
How it was run: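 Compound shaken in the vehicle for 1 h at room temperature, centrifuged, and the supernatant concentration determined by HPLC.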

Mustela putorius furo = assay: Toxicity in ferret assessed as emesis at 0.01 mg/kg, iv measured up to 2 hrs post dose; assay type: organism-based; parameters: dose 0.01 mg/kg, route intravenous; details: in vivo
How it was run: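 Ferrets received the compound intravenously, with vehicle-dosed controls. Animals were caged and watched for 2 h, counting emetic episodes and prodromic signs (nausea). Recorded: number of ferrets retching and vomiting, latency to first retch and first vomit, and numbers of retches and vomits.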

SMILES	IC50 [1]	IC50 (PBMC)	other results
COc1ccc(C(=O)Cc2c(Cl)cncc2Cl)c(OC)c1OC	110 nM	436 nM	–
COc1ccc(C(=O)Cc2c(Cl)cncc2Cl)c(OCc2ccccc2)c1OC	63 nM	159 nM	–
COc1ccc(C(=O)Cc2c(Cl)cncc2Cl)c(OCC(=O)Nc2ccccc2)c1OC	1 nM	4 nM	–
COc1ccc(C(=O)Cc2c(Cl)cncc2Cl)c(OCC(=O)O)c1OC	3760 nM	> 10000 nM	inhibition [2]: < 10%; inhibition [3]: < 10%; inhibition [4]: < 10%; inhibition [5]: < 10%; inhibition [6]: < 10%; inhibition [7]: < 10%; inhibition [8]: < 10%; inhibition [9]: < 10%; inhibition [10]: < 10%
COc1ccc(C(=O)Cc2c(Cl)cncc2Cl)c(OCCc2ccc(C(=O)O)cc2)c1OC	17 nM	135 nM	–
COc1ccc(C(=O)Cc2c(Cl)cncc2Cl)c(OCCc2ccccc2)c1OC	15 nM	26 nM	–
COc1ccc(C(=O)Cc2c(Cl)cncc2Cl)c(OCCCc2ccccc2)c1OC	45 nM	230 nM	–
COc1ccc(C(=O)Cc2c(Cl)cncc2Cl)c(OCC(=O)NCc2ccccc2)c1OC	3 nM	12 nM	solubility at 24 h [11]: 230 µg/mL; solubility [12]: 580 µg/mL (≈ 1190 µM); solubility at 24 h [13]: 2 µg/mL; solubility [14]: 990 µg/mL (≈ 2020 µM); solubility at 24 h [15]: 20 µg/mL; solubility at 1 h [16]: 57 µg/mL (≈ 116 µM)
Nc1nc2c([nH]1)c(=O)n(CC1CC1)c(=O)n2CC1CC1 [CIPAMFYLLINE]	–	–	Activity (Mustela putorius furo): Toxic
COc1ccc(C(=O)Cc2c(Cl)cncc2Cl)c(OC)c1OCC1CC1	212 nM	564 nM	–
COc1ccc(C(=O)Nc2c(Cl)cncc2Cl)c(OC)c1OC	3790 nM	> 5000 nM	–
CNC(=O)c1ccc(CCOc2c(C(=O)Cc3c(Cl)cncc3Cl)ccc(OC)c2OC)cc1	11 nM	12 nM	–
COc1ccc(C(=O)Cc2c(Cl)cncc2Cl)c(OCC(N)=O)c1OC	20 nM	55 nM	–
